Measurements as given in ChEMBL document CHEMBL4190252, “Synthesis, antitumor activity and CDK1 inhibiton of new thiazole nortopsentin analogues” (Eur J Med Chem, 2017).
Activity calls are given as the source filed them. The rule behind the calls is not given here.

What was measured:
A549 = assay: Growth inhibition of human A549/ATCC cells incubated for 48 hrs by sulforhodamine B assay; format: functional; settings: A549, 48 h
Method in brief: (§1)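 NCI full panel screen: five 10-fold dilutions (10^-4–10^-8 M). GI50 is the molar concentration giving 50% inhibition of net cell growth.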

HOP-62 = assay: Growth inhibition of human HOP62 cells incubated for 48 hrs by sulforhodamine B assay; format: functional; settings: HOP-62, 48 h; method in brief: as §1
NCI-H23 = assay: Growth inhibition of human NCI-H23 cells incubated for 48 hrs by sulforhodamine B assay; format: functional; settings: NCI-H23, 48 h; method in brief: as §1
NCI-H322M = assay: Growth inhibition of human NCI-H322M cells incubated for 48 hrs by sulforhodamine B assay; format: functional; method in brief: as §1
NCI-H460 = assay: Growth inhibition of human NCI-H460 cells incubated for 48 hrs by sulforhodamine B assay; format: functional; settings: NCI-H460, 48 h; method in brief: as §1
NCI-H522 = assay: Growth inhibition of human NCI-H522 cells incubated for 48 hrs by sulforhodamine B assay; format: functional; settings: NCI-H522, 48 h; method in brief: as §1
COLO 205 = assay: Growth inhibition of human COLO205 cells incubated for 48 hrs by sulforhodamine B assay; format: functional; settings: COLO 205, 48 h; method in brief: as §1
HCT-15 = assay: Growth inhibition of human HCT15 cells incubated for 48 hrs by sulforhodamine B assay; format: functional; settings: HCT-15, 48 h; method in brief: as §1
SW-620 = assay: Growth inhibition of human SW620 cells incubated for 48 hrs by sulforhodamine B assay; format: functional; settings: SW-620, 48 h
Method in brief: (§2)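 NCI full-panel human tumour cell screen. Cells were exposed to five 10-fold dilutions from 10^-4 to 10^-8 M. GI50 is the molar concentration giving 50% inhibition of net cell growth, and a mean graph midpoint was calculated across the panel.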

SF-295 = assay: Growth inhibition of human SF295 cells incubated for 48 hrs by sulforhodamine B assay; format: functional; settings: SF-295, 48 h; method in brief: as §1
U-251 = assay: Growth inhibition of human U251 cells incubated for 48 hrs by sulforhodamine B assay; format: functional; settings: U-251, 48 h; method in brief: as §2
LOX IMVI = assay: Growth inhibition of human LOXIMVI cells incubated for 48 hrs by sulforhodamine B assay; format: functional; method in brief: as §1
M14 = assay: Growth inhibition of human M14 cells incubated for 48 hrs by sulforhodamine B assay; format: functional; settings: M14, 48 h; method in brief: as §1
MDA-MB-435 = assay: Growth inhibition of human MDA-MB-435 cells incubated for 48 hrs by sulforhodamine B assay; format: functional; settings: MDA-MB-435, 48 h; method in brief: as §1
UACC-257 = assay: Growth inhibition of human UACC257 cells incubated for 48 hrs by sulforhodamine B assay; format: functional; settings: UACC-257, 48 h; method in brief: as §2
OVCAR-5 = assay: Growth inhibition of human OVCAR5 cells incubated for 48 hrs by sulforhodamine B assay; format: functional; settings: OVCAR-5, 48 h; method in brief: as §1
OVCAR-8 = assay: Growth inhibition of human OVCAR8 cells incubated for 48 hrs by sulforhodamine B assay; format: functional; settings: OVCAR-8, 48 h; method in brief: as §1
NCI/ADR-RES = assay: Growth inhibition of human NCI/ADR-RES cells incubated for 48 hrs by sulforhodamine B assay; format: functional; method in brief: as §1
SK-OV-3 = assay: Growth inhibition of human SKOV3 cells incubated for 48 hrs by sulforhodamine B assay; format: functional; settings: SK-OV-3, 48 h; method in brief: as §2
A498 = assay: Growth inhibition of human A498 cells incubated for 48 hrs by sulforhodamine B assay; format: functional; settings: A498, 48 h; method in brief: as §1
ACHN = assay: Growth inhibition of human ACHN cells incubated for 48 hrs by sulforhodamine B assay; format: functional; method in brief: as §1
CAKI-1 = assay: Growth inhibition of human Caki1 cells incubated for 48 hrs by sulforhodamine B assay; format: functional; settings: CAKI-1, 48 h; method in brief: as §1
SN12C = assay: Growth inhibition of human SN12C cells incubated for 48 hrs by sulforhodamine B assay; format: functional; method in brief: as §2
PC-3 = assay: Growth inhibition of human PC3 cells incubated for 48 hrs by sulforhodamine B assay; format: functional; settings: PC-3, 48 h; method in brief: as §1
MCF7 [1] = assay: Growth inhibition of human MCF7 cells incubated for 48 hrs by sulforhodamine B assay; format: functional; settings: MCF7, 48 h; method in brief: as §1
MDA-MB-231 = assay: Growth inhibition of human MDA-MB-231 cells incubated for 48 hrs by sulforhodamine B assay; format: functional; settings: MDA-MB-231, 48 h; method in brief: as §1
Hs-578T = assay: Growth inhibition of human Hs 578T cells incubated for 48 hrs by sulforhodamine B assay; format: functional; method in brief: as §1
BT-549 = assay: Growth inhibition of human BT549 cells incubated for 48 hrs by sulforhodamine B assay; format: functional; settings: BT-549, 48 h; method in brief: as §1
T47D = assay: Growth inhibition of human T47D cells incubated for 48 hrs by sulforhodamine B assay; format: functional; method in brief: as §2
MCF7 [2] = assay: Cell cycle arrest in human MCF7 cells assessed as increase in accumulation at G2/M phase at GI50 concentration after 48 hrs by propidium iodide-staining based flow cytometry; format: functional
Method in brief: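 Cells were trypsinized, washed in cold PBS, and 1 x 10^6 cells stained with 20 µg/ml PI plus 200 µg/ml RNase for 30 min at room temperature in the dark. At least 1x 10^4 cells were analysed by flow cytometry. Mean±SD of three experiments in triplicate.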

Caco-2 = assay: Cytotoxicity against human Caco2 cells assessed as reduction in cell viability after 72 hrs by MTT assay; format: cell-based; settings: caco-2, 72 h
Method in brief: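 Caco-2 cells grown in RPMI with 10% FBS and L-glutamine, then treated 15 days after confluence, once differentiated into normal intestinal-like cells. Seeded at 2 × 10^4 cells/well and exposed 72 h to 5–100 µM, DMSO 0.1% vehicle. MTT 2 h at 37 °C, formazan in DMSO, absorbance 570 nm. Vehicle control = 100%; LC50 from viability-versus-concentration plot. At least three experiments in triplicate.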

MCF7 [3] = assay: Induction of apoptosis in human MCF7 cells assessed as late apoptotic cells at 2 x 10^-6 M after 72 hrs by Annexin V/propidium iodide double staining-based flow cytometry (reference value: 0%); format: functional
Method in brief: (§3)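 MCF-7 cells were grown in RPMI with 10% FBS, 2 mM L-glutamine and antibiotics at 37 °C in 5% CO2. They were seeded at 2.0 x 10^5 cells/cm2 in triplicate, left to adhere overnight, then treated for 72 h; DMSO 0.1% served as vehicle. Trypsinised cells at 2.0 x 10^5/mL were stained with annexin V-FITC and PI for 15 min at room temperature in the dark. At least 1.0 x 10^4 cells were gated into viable, early apoptotic, late apoptotic and necrotic quadrants.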

MCF7 [4] = assay: Induction of apoptosis in human MCF7 cells assessed as necrotic cells at 2 x 10^-6 M after 72 hrs by Annexin V/propidium iodide double staining-based flow cytometry (reference value: 0.1%); format: functional; method in brief: as §3
[5] = Selectivity index, ratio of LC50 for human Caco2 cells to GI50 for human MCF7 cells; format: toxicity; settings: Caco2 cells (LC50) and MCF7 cells (GI50), read-out: Selectivity Index
Method in brief: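 Caco-2 cells were differentiated to a normal intestinal-like state for 15 days after confluence, seeded at 2 x 10^4 cells/well in RPMI, and treated with 5–100 µM for 72 h. MTT was added for 2 h at 37 °C, formazan was dissolved in DMSO and read at 570 nm. LC50 came from viability-versus-concentration plots, with at least three experiments in triplicate. SI is the Caco-2 LC50 divided by the MCF-7 GI50.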

Structure (SMILES) | GI50 (A549) | GI50 (HOP-62) | GI50 (NCI-H23) | GI50 (NCI-H322M) | GI50 (NCI-H460) | GI50 (NCI-H522) | GI50 (COLO 205) | GI50 (HCT-15) | GI50 (SW-620) | GI50 (SF-295) | GI50 (U-251) | GI50 (LOX IMVI) | GI50 (M14) | GI50 (MDA-MB-435) | GI50 (OVCAR-5) | GI50 (OVCAR-8) | GI50 (NCI/ADR-RES) | GI50 (A498) | GI50 (ACHN) | GI50 (CAKI-1) | further results
COCCn1cc(-c2nc(-c3c[nH]c4ncccc34)cs2)c2cc(OC)ccc21 | 4.41 µM | 2.12 µM | 1.63 µM | 1.95 µM | 1.32 µM | 5.18 µM | 5.03 µM | 2.15 µM | 4.5 µM | 2.7 µM | 4.43 µM | 3.69 µM | 5.82 µM | 6.41 µM | 0.61 µM | 4.11 µM | 3.07 µM | 1.87 µM | 3.08 µM | 4.36 µM | GI50 (UACC-257): 4.26 µM; GI50 (SK-OV-3): 3.49 µM; GI50 (SN12C): 5.51 µM; GI50 (PC-3): 4.22 µM; GI50 (MCF7 [1]): 0.05 µM; GI50 (MDA-MB-231): 2.02 µM; GI50 (Hs-578T): 2.07 µM; GI50 (BT-549): 2.38 µM; GI50 (T47D): 0.04 µM; Activity (MCF7 [2]): Active; LC50 (Caco-2): < 100 µM
COCCn1cc(-c2csc(-c3c[nH]c4ccc(Br)cc34)n2)c2cccnc21 | 6.89 µM | 7.98 µM | 3.21 µM | 11.8 µM | 3.07 µM | 2.17 µM | 3.22 µM | 3.14 µM | 3.3 µM | 2.83 µM | 6.18 µM | 2.67 µM | 3.27 µM | 4.12 µM | 4.83 µM | 5.35 µM | 2.86 µM | 3.02 µM | 3.04 µM | 5.21 µM | GI50 (UACC-257): 8.69 µM; GI50 (SK-OV-3): 13.9 µM; GI50 (SN12C): 7.72 µM; GI50 (PC-3): 3.68 µM; GI50 (MCF7 [1]): 1.79 µM; GI50 (MDA-MB-231): 2.65 µM; GI50 (Hs-578T): 4.44 µM; GI50 (BT-549): 4.8 µM; GI50 (T47D): 1.97 µM; Activity (MCF7 [3]): 0%; Activity (MCF7 [4]): 0.1%; LC50 (Caco-2): 83.3 µM; selectivity ratio [5]: 46
COCCn1cc(-c2csc(-c3c[nH]c4ccccc34)n2)c2cccnc21 | 7.1 µM | 2.82 µM | 4.58 µM | > 100 µM | 3.4 µM | 2.07 µM | 2.66 µM | 2.34 µM | 3.52 µM | 3.35 µM | 6.12 µM | 3.96 µM | 3.22 µM | 0.86 µM | 28.2 µM | 8 µM | 1.76 µM | 3.03 µM | 5.6 µM | 8.36 µM | GI50 (UACC-257): > 100 µM; GI50 (SK-OV-3): 14.8 µM; GI50 (SN12C): > 100 µM; GI50 (PC-3): 6.81 µM; GI50 (MCF7 [1]): 1.74 µM; GI50 (MDA-MB-231): 5.05 µM; GI50 (Hs-578T): 9.14 µM; GI50 (BT-549): 4.45 µM; GI50 (T47D): 0.42 µM; Activity (MCF7 [3]): 0%; Activity (MCF7 [4]): 0.1%; Activity (MCF7 [2]): Active; LC50 (Caco-2): 71.4 µM; selectivity ratio [5]: 41
COCCn1cc(-c2csc(-c3c[nH]c4ccc(F)cc34)n2)c2cccnc21 | 4.51 µM | 2.02 µM | 3.88 µM | > 100 µM | 3.38 µM | 2.19 µM | 2.69 µM | 2.35 µM | 3.63 µM | 3.2 µM | 5.14 µM | 3.44 µM | 3.14 µM | 0.9 µM | 10.1 µM | 4.1 µM | 2.17 µM | 3.26 µM | 5.27 µM | 9.54 µM | GI50 (SN12C): > 100 µM; GI50 (PC-3): 5.06 µM; GI50 (MCF7 [1]): 2.09 µM; GI50 (MDA-MB-231): 2.59 µM; GI50 (Hs-578T): 8.82 µM; GI50 (BT-549): 4.26 µM; GI50 (T47D): 0.65 µM; Activity (MCF7 [3]): 0%; Activity (MCF7 [4]): 0.1%; Activity (MCF7 [2]): Active; LC50 (Caco-2): 96.1 µM; selectivity ratio [5]: 46
